Measurements from different studies.
In brackets after ≈: the same amount, converted by molar mass.
Method: broth dilution

With `O=C(Nc1ccc(C(F)(F)F)cc1)c1ccc(COC(Cn2ccnc2)c2ccc(Cl)cc2Cl)cc1` (centres unmarked) the MIC80 was 0.06 µg/mL (≈ 0.112 µM) (Lodderomyces parapsilosis; microbial growth).
With `O=c1oc2c(O)c(O)cc3c(=O)oc4c(O)c(O)cc1c4c23` the MBC was 200 µg/mL (≈ 662 µM) (Streptococcus sobrinus; microbial killing).
The MIC of `C[C@@H]1O[C@@H]1P(=O)(O)O` is reported as 31.2 µg/mL (Neisseria gonorrhoeae; microbial growth; ATCC49226).
The MIC of `C/C(=N\C(=N)/N=C(\C)c1c(O)c2ccccc2oc1=O)c1c(O)c2ccccc2oc1=O` is reported as 62.5 µg/mL (≈ 145 µM) (Aspergillus niger; microbial growth; 48 h).
`COc1ccc(NC(=O)c2ccc(COC(Cn3ccnc3)c3ccc(Cl)cc3Cl)cc2)cc1` (centres unmarked) has an MIC80 of 0.125 µg/mL (≈ 0.252 µM) (Lodderomyces parapsilosis; microbial growth).
For `Oc1cc(O)c2c(c1)O[C@H](c1cc(O)c(O)c(O)c1)[C@@H](O)C2`, the MIC was 100 µg/mL (≈ 327 µM) (Streptococcus sobrinus; microbial growth; 24 h).
`O=C(Nc1cccc(F)c1)c1ccc(COC(Cn2ccnc2)c2ccc(Cl)cc2Cl)cc1` (centres unmarked) has an MIC80 of 0.125 µg/mL (≈ 0.258 µM) (Lodderomyces parapsilosis; microbial growth).
The MBC of `O=C1O[C@H]2[C@@H]3OC(=O)c4cc(O)c(O)c(O)c4-c4c(O)c(O)c5oc(=O)c6c(c(O)c(O)c7oc(=O)c4c5c76)-c4c(cc(O)c(O)c4O)C(=O)OC[C@H]3OC(O)[C@@H]2OC(=O)c2cc(O)c(O)c(O)c2-c2c1cc(O)c(O)c2O` (mixture of isomers) is reported as 200 µg/mL (Streptococcus sobrinus; microbial killing).
`O=C(Nc1ccc(Br)cc1)c1ccc(COC(Cn2ccnc2)c2ccc(Cl)cc2Cl)cc1` (centres unmarked) has an MIC80 of 0.125 µg/mL (≈ 0.229 µM) (Lodderomyces parapsilosis; microbial growth).
`C[C@@H]1O[C@@H](OC[C@H]2O[C@@H](Oc3c(-c4ccc(O)c(O)c4)oc4cc(O)cc(O)c4c3=O)[C@H](O)[C@@H](O)[C@@H]2O)[C@H](O)[C@H](O)[C@H]1O` has an MBC of 400 µg/mL (≈ 655 µM) (Streptococcus sobrinus; microbial killing).
The MIC of `COc1cc(C=O)ccc1OC1=C(Cl)C(=O)c2ccccc2C1=O` is reported as 12 µg/mL (≈ 35 µM) (Aspergillus niger; microbial growth).
For `O=C1OC[C@H]2OC(O)[C@H](O)[C@@H](O)[C@@H]2OC(=O)c2cc(O)c(O)c(O)c2-c2c(O)c(O)c3oc(=O)c4c(c(O)c(O)c5oc(=O)c2c3c54)-c2c1cc(O)c(O)c2O` (mixture of isomers), the MIC was 100 µg/mL (Streptococcus sobrinus; microbial growth; 24 h).
With `C/C(=N\C(=O)/N=C(\C)c1c(O)c2ccccc2oc1=O)c1c(O)c2ccccc2oc1=O` the MIC was 125 µg/mL (≈ 289 µM) (Aspergillus niger; microbial growth; 48 h).
With `O=C(O[C@@H]1O[C@@H]2COC(=O)c3cc(O)c(O)c(O)c3-c3c(cc(O)c(O)c3O)C(=O)O[C@H]([C@H]1O)[C@@H]2O)c1cc(O)c(O)c(O)c1` the MBC was 400 µg/mL (≈ 630 µM) (Streptococcus sobrinus; microbial killing).
For `C/C(=N\N=C(/C)c1c(O)c2ccccc2oc1=O)c1c(O)c2ccccc2oc1=O`, the MIC was 125 µg/mL (≈ 309 µM) (Aspergillus niger; microbial growth; 48 h).
`O=C(Nc1ccc2ccccc2c1)c1ccc(COC(Cn2ccnc2)c2ccc(Cl)cc2Cl)cc1` (centres unmarked) gave an MIC80 of 32 µg/mL (≈ 62 µM) (Lodderomyces parapsilosis; microbial growth).
With `C/C(=N\NC(=O)/N=C(\C)c1c(O)c2ccccc2oc1=O)c1c(O)c2ccccc2oc1=O` the MIC was 125 µg/mL (≈ 279 µM) (Aspergillus niger; microbial growth; 48 h).
`Cc1ccc(NC(=O)c2ccc(COC(Cn3ccnc3)c3ccc(Cl)cc3Cl)cc2)cc1` (centres unmarked) gave an MIC80 of 0.06 µg/mL (≈ 0.125 µM) (Lodderomyces parapsilosis; microbial growth).
The MIC of `CC(=O)N1CCN(c2ccc(OCC3COC(Cn4ccnc4)(c4ccc(Cl)cc4Cl)O3)cc2)CC1` (centres unmarked) is reported as 7.8 µg/mL (≈ 14.7 µM) (Aspergillus niger; microbial growth; 48 h).
The MIC of `CC1CCC(C(C)C)C(OC2=C(Cl)C(=O)c3ccccc3C2=O)C1` (centres unmarked) is reported as 12 µg/mL (≈ 34.6 µM) (Aspergillus niger; microbial growth).
